# According to ChEMBL document CHEMBL3751694, “1-Piperazinylphthalazines as potential VEGFR-2 inhibitors and anticancer agents: Synthesis and in vitro biological evaluation” (Eur J Med Chem, 2016):
# Legend:
# Format in all cases: functional
# [1] = Growth inhibition of human HL-60(TB) cells at 10 uM after 48 hrs by SRB method; conditions: HL-60, 48 h, read-out: GI
# Method in brief: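 NCI single-dose primary screen at 10^-5 M, 48 h exposure. Cells grown in RPMI 1640 with 5% FBS and 2 mM L-glutamine. Suspension cells fixed in situ with TCA (final 16%), stained with SRB, absorbance read at 515 nm. Percent growth inhibition calculated against time-zero and untreated control plates.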
# [2] = system: MDA-MB-468; experiment: Growth inhibition of human MDA-MB-468 cells at 10 uM after 48 hrs by SRB method; conditions: MDA-MB-468, 48 h, read-out: GI
# Method in brief: (§1)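 NCI 56-line primary screen at a single 10^-5 M concentration. Cells grown in RPMI 1640 with 5% FBS and 2 mM L-glutamine, plated at 5000–40,000 cells/well, then preincubated for 24 h. Exposure was 48 h at 37 °C and 5% CO2. Adherent cells were fixed with cold TCA at 10% final, suspension cells at 16%. Staining used 0.4% SRB, read at 515 nm. Results are % growth inhibition relative to control.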
# [3] = Growth inhibition of human OVCAR8 cells at 10 uM after 48 hrs by SRB method; conditions: OVCAR-8, 48 h, read-out: GI; method in brief: as §1
# [4] = Growth inhibition of human UO31 cells at 10 uM after 48 hrs by SRB method; conditions: UO-31, 48 h, read-out: GI
# Method in brief: (§2)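 NCI 56-line screen, single-dose primary assay at 10^-5 M. Cells grown in RPMI 1640 with 5% FBS and 2 mM L-glutamine, plated at 5000–40,000 cells/well and held 24 h at 37 °C, 5% CO2 before drug addition. Compound was given from DMSO stock, exposure 48 h, then TCA fixation and SRB staining with absorbance at 515 nm. % growth is taken relative to time-zero and untreated controls.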
# [5] = system: SK-MEL-5; experiment: Growth inhibition of human SK-MEL-5 cells at 10 uM after 48 hrs by SRB method; conditions: SK-MEL-5, 48 h, read-out: GI; method in brief: as §1
# [6] = Growth inhibition of human […] cells at 10 uM after 48 hrs by SRB method; conditions: read-out: GI; method in brief: as §1
# [7] = system: K562; experiment: Growth inhibition of human K562 cells at 10 uM after 48 hrs by SRB method; conditions: K562, 48 h, read-out: GI; method in brief: as §1
# [8] = Growth inhibition of human MOLT4 cells at 10 uM after 48 hrs by SRB method; conditions: MOLT-4, 48 h, read-out: GI; method in brief: as §1
# [9] = Growth inhibition of human PC3 cells at 10 uM after 48 hrs by SRB method; conditions: PC-3, 48 h, read-out: GI; method in brief: as §1
# [10] = system: NCI-H522; experiment: Growth inhibition of human NCI-H522 cells at 10 uM after 48 hrs by SRB method; conditions: NCI-H522, 48 h, read-out: GI; method in brief: as §1
# [11] = system: SR; experiment: Growth inhibition of human SR cells at 10 uM after 48 hrs by SRB method; conditions: read-out: GI; method in brief: as §1
# [12] = system: T47D; experiment: Growth inhibition of human T47D cells at 10 uM after 48 hrs by SRB method; conditions: read-out: GI; method in brief: as §2
# [13] = system: NCI-H226; experiment: Growth inhibition of human NCI-H226 cells at 10 uM after 48 hrs by SRB method; conditions: NCI-H226, 48 h, read-out: GI; method in brief: as §1
# [14] = Growth inhibition of human HOP92 cells at 10 uM after 48 hrs by SRB method; conditions: HOP-92, 48 h, read-out: GI; method in brief: as §1
# [15] = system: HT-29; experiment: Growth inhibition of human HT-29 cells at 10 uM after 48 hrs by SRB method; conditions: HT-29, 48 h, read-out: GI; method in brief: as §1
# [16] = Growth inhibition of human IGROV1 cells at 10 uM after 48 hrs by SRB method; conditions: IGROV-1, 48 h, read-out: GI; method in brief: as §1
# [17] = Growth inhibition of human COLO205 cells at 10 uM after 48 hrs by SRB method; conditions: COLO 205, 48 h, read-out: GI; method in brief: as §1
# [18] = Growth inhibition of human BT549 cells at 10 uM after 48 hrs by SRB method; conditions: BT-549, 48 h, read-out: GI; method in brief: as §1
# [19] = system: MDA-MB-231; experiment: Growth inhibition of human MDA-MB-231 cells at 10 uM after 48 hrs by SRB method; conditions: MDA-MB-231, 48 h, read-out: GI; method in brief: as §1
# [20] = system: A498; experiment: Growth inhibition of human A498 cells at 10 uM after 48 hrs by SRB method; conditions: A498, 48 h, read-out: GI; method in brief: as §1
# [21] = Growth inhibition of human HCT116 cells at 10 uM after 48 hrs by SRB method; conditions: HCT-116, 48 h, read-out: GI; method in brief: as §1
# [22] = system: CCRF-CEM; experiment: Growth inhibition of human CCRF-CEM cells at 10 uM after 48 hrs by SRB method; conditions: read-out: GI; method in brief: as §1
# [23] = Growth inhibition of human Caki1 cells at 10 uM after 48 hrs by SRB method; conditions: CAKI-1, 48 h, read-out: GI; method in brief: as §1
# [24] = Growth inhibition of human TK10 cells at 10 uM after 48 hrs by SRB method; conditions: TK-10, 48 h, read-out: GI; method in brief: as §2
# [25] = system: A549; experiment: Growth inhibition of human A549 cells at 10 uM after 48 hrs by SRB method; conditions: A549, 48 h, read-out: GI; method in brief: as §1
# [26] = system: NCI/ADR-RES; experiment: Growth inhibition of human NCI/ADR-RES cells at 10 uM after 48 hrs by SRB method; conditions: read-out: GI; method in brief: as §1
# [27] = Growth inhibition of human UACC62 cells at 10 uM after 48 hrs by SRB method; conditions: UACC-62, 48 h, read-out: GI; method in brief: as §2
# [28] = Growth inhibition of human OVCAR3 cells at 10 uM after 48 hrs by SRB method; conditions: OVCAR-3, 48 h, read-out: GI; method in brief: as §1
# [29] = system: MCF7; experiment: Growth inhibition of human MCF7 cells at 10 uM after 48 hrs by SRB method; conditions: MCF7, 48 h, read-out: GI; method in brief: as §1
# [30] = Growth inhibition of human UACC257 cells at 10 uM after 48 hrs by SRB method; conditions: UACC-257, 48 h, read-out: GI; method in brief: as §2
# [31] = system: SK-MEL-2; experiment: Growth inhibition of human SK-MEL-2 cells at 10 uM after 48 hrs by SRB method; conditions: SK-MEL-2, 48 h, read-out: GI; method in brief: as §1
Structure (SMILES),inhibition of growth at 10 µM [1] [%],inhibition of growth at 10 µM [2] [%],inhibition of growth at 10 µM [4] [%],inhibition of growth at 10 µM [5] [%],inhibition of growth at 10 µM [6] [%],inhibition of growth at 10 µM [7] [%],inhibition of growth at 10 µM [8] [%],inhibition of growth at 10 µM [9] [%],inhibition of growth at 10 µM [10] [%],inhibition of growth at 10 µM [11] [%],inhibition of growth at 10 µM [12] [%],inhibition of growth at 10 µM [14] [%],inhibition of growth at 10 µM [20] [%],further results
O=C(CN1CCN(c2nnc(-c3ccccc3)c3ccccc23)CC1)Nc1c(Cl)cccc1Cl,38,43,38,44,48,43,42,34,34,40,60,47,,inhibition of growth at 10 µM [3]: 35%; inhibition of growth at 10 µM [13]: 30%
CC(=O)c1sc(NC(=O)CN2CCN(c3nnc(-c4ccccc4)c4ccccc34)CC2)nc1C,,49,43,33,45,,52,53,41,49,81,70,45,inhibition of growth at 10 µM [15]: 31%; inhibition of growth at 10 µM [16]: 40%; inhibition of growth at 10 µM [17]: 30%; inhibition of growth at 10 µM [18]: 34%; inhibition of growth at 10 µM [19]: 41%
O=C(CN1CCN(c2nnc(-c3ccccc3)c3ccccc23)CC1)c1ccc(Cl)cc1,,38,,,,33,30,,57,,41,,,
COc1ccc(-c2csc(NC(=O)CN3CCN(c4nnc(-c5ccccc5)c5ccccc45)CC3)n2)cc1,40,58,48,46,50,48,62,47,34,44,82,,43,inhibition of growth at 10 µM [21]: 32%; inhibition of growth at 10 µM [22]: 34%; inhibition of growth at 10 µM [23]: 33%; inhibition of growth at 10 µM [17]: 40%; inhibition of growth at 10 µM [24]: 32%; inhibition of growth at 10 µM [19]: 42%; inhibition of growth at 10 µM [25]: 34%; inhibition of growth at 10 µM [13]: 36%
O=C(CN1CCN(c2nnc(-c3ccccc3)c3ccccc23)CC1)Nc1nccs1,38,59,40,36,51,36,39,38,41,31,64,35,,inhibition of growth at 10 µM [22]: 30%; inhibition of growth at 10 µM [26]: 32%; inhibition of growth at 10 µM [27]: 37%; inhibition of growth at 10 µM [28]: 38%
O=C(CN1CCN(c2nnc(-c3ccccc3)c3ccccc23)CC1)Nc1cccc(C(F)(F)F)c1,,60,,41,46,38,52,40,53,55,59,,32,inhibition of growth at 10 µM [22]: 31%; inhibition of growth at 10 µM [27]: 41%; inhibition of growth at 10 µM [29]: 41%; inhibition of growth at 10 µM [25]: 34%
COc1ccc(NC(=O)CN2CCN(c3nnc(-c4ccccc4)c4ccccc34)CC2)cc1,,37,,,,,,,30,,55,,,
O=C(CN1CCN(c2nnc(-c3ccccc3)c3ccccc23)CC1)Nc1ccccc1Cl,40,43,37,,48,33,31,45,42,36,58,31,,inhibition of growth at 10 µM [30]: 30%; inhibition of growth at 10 µM [16]: 46%
COc1ccc(C(=O)CN2CCN(c3nnc(-c4ccccc4)c4ccccc34)CC2)cc1,,,35,,32,30,,,35,,36,,,
N#Cc1ccc(NC(=O)CN2CCN(c3nnc(-c4ccccc4)c4ccccc34)CC2)cc1,30,50,49,47,39,34,43,,37,36,64,40,44,inhibition of growth at 10 µM [30]: 30%; inhibition of growth at 10 µM [23]: 34%; inhibition of growth at 10 µM [17]: 32%; inhibition of growth at 10 µM [27]: 32%; inhibition of growth at 10 µM [29]: 30%
O=C(CN1CCN(c2nnc(-c3ccccc3)c3ccccc23)CC1)Nc1ccc(Cl)cc1,30,53,34,,40,30,41,32,53,40,57,,36,inhibition of growth at 10 µM [31]: 33%
